Measurements reported in ChEMBL document CHEMBL2434890, “Design, synthesis and structure-activity relationship of novel quinoxaline derivatives as cancer chemopreventive agent by inhibition of tyrosine kinase receptor” (Eur J Med Chem, 2013).

Tested on: Raji
Assay: Inhibition of TPA-induced EBV early antigen activation infected in human Raji cells assessed as antigen activity at 10 mol ratio/TPA after 48 hrs by immunofluorescence method relative to control
Format: cell-based
Set-up: scale not given: the % may be the effect or the level left
Settings: human gammaherpesvirus 4; call rule not given here

| Structure (SMILES) | Activity [%] |
| --- | --- |
| O=C1CCC(=O)N(c2nc3ccccc3[nH]c2=O)N1 | 100 |
| C=CCn1c(=O)c(N/N=C/c2c(OC)cccc2OC)nc2ccccc21 | 100 |
| O=C1Nc2ccccc2N2C(O)=CNN=C12 | 100 |
| CCOC(=O)Cn1c(=O)c(N/N=C/c2c(OC)cccc2OC)nc2ccccc21 | 100 |
| O=C(c1ccccc1)N1C(=S)NNC12Nc1ccccc1NC2=O (stereo unspecified) | 100 |
| C=CCn1c(=O)c(N/N=C/c2ccc(N(C)C)cc2)nc2ccccc21 | 100 |
| CC(C)=NNc1nc2ccccc2[nH]c1=O | 100 |
| CN1C(=S)NNC12Nc1ccccc1NC2=O (stereo unspecified) | 100 |
| N=c1c(O)nnc2c(=O)[nH]c3ccccc3n12 | 100 |
| COc1cccc(OC)c1/C=N/Nc1nc2ccccc2[nH]c1=O | 100 |

Tested on: Raji
Assay: Inhibition of TPA-induced EBV early antigen activation infected in human Raji cells assessed as antigen activity at 1000 mol ratio/TPA after 48 hrs by immunofluorescence method relative to control
Format: cell-based
Set-up: scale not given: the % may be the effect or the level left
Settings: human gammaherpesvirus 4

| Structure (SMILES) | Activity [%] |
| --- | --- |
| O=C1CCC(=O)N(c2nc3ccccc3[nH]c2=O)N1 | 16.7 |
| C=CCn1c(=O)c(N/N=C/c2c(OC)cccc2OC)nc2ccccc21 | 10.8 |
| O=C1Nc2ccccc2N2C(O)=CNN=C12 | 13.2 |
| CCOC(=O)Cn1c(=O)c(N/N=C/c2c(OC)cccc2OC)nc2ccccc21 | 13.5 |
| O=C(c1ccccc1)N1C(=S)NNC12Nc1ccccc1NC2=O (stereo unspecified) | 19.1 |
| C=CCn1c(=O)c(N/N=C/c2ccc(N(C)C)cc2)nc2ccccc21 | 10.1 |
| CC(C)=NNc1nc2ccccc2[nH]c1=O | 13.2 |
| CN1C(=S)NNC12Nc1ccccc1NC2=O (stereo unspecified) | 18.7 |
| N=c1c(O)nnc2c(=O)[nH]c3ccccc3n12 | 15 |
| COc1cccc(OC)c1/C=N/Nc1nc2ccccc2[nH]c1=O | 16.8 |

Tested on: not listed separately
Assay: Cytotoxicity against human Raji cells assessed as cell viability at 1000 mol ratio/TPA after 48 hrs by trypan blue staining method
Format: cell-based
Settings: read-out: Activity
How it was run: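 Raji cells were treated as in the EBV-EA assay: 48 h at 37 °C with 4 mM n-butyric acid, […] and compound in DMSO (ca. 0.7%), dosed by mol ratio to TPA. Viability of the treated cells was determined by trypan blue staining.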

| Structure (SMILES) | viability at 48 h, 1000 mol ratio/TPA [%] |
| --- | --- |
| O=C1CCC(=O)N(c2nc3ccccc3[nH]c2=O)N1 | 60 |
| C=CCn1c(=O)c(N/N=C/c2c(OC)cccc2OC)nc2ccccc21 | 60 |
| O=C1Nc2ccccc2N2C(O)=CNN=C12 | 60 |
| CCOC(=O)Cn1c(=O)c(N/N=C/c2c(OC)cccc2OC)nc2ccccc21 | 60 |
| O=C(c1ccccc1)N1C(=S)NNC12Nc1ccccc1NC2=O (stereo unspecified) | 60 |
| C=CCn1c(=O)c(N/N=C/c2ccc(N(C)C)cc2)nc2ccccc21 | 60 |
| CC(C)=NNc1nc2ccccc2[nH]c1=O | 60 |
| CN1C(=S)NNC12Nc1ccccc1NC2=O (stereo unspecified) | 60 |
| N=c1c(O)nnc2c(=O)[nH]c3ccccc3n12 | 60 |
| COc1cccc(OC)c1/C=N/Nc1nc2ccccc2[nH]c1=O | 60 |

Tested on: not listed separately
Assay: Inhibition of TRK in human MCF7 cells after 48 hrs by ELISA
Format: cell-based
Settings: not given
How it was run: (§1)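 HepG2 or MCF-7 cells, kept in DMEM with 10% heat-inactivated FCS and penicillin, seeded at 0.50×10⁶ per flask and treated 48 h at 37 °C, 5% CO₂ with compound in DMSO (2.5–40 μg/ml). Cells were homogenized in saline. TRK level was measured by double-antibody sandwich ELISA (OD 450 nm) against a standard curve, in triplicate. IC50 = 50% reduction of TRK relative to untreated cells.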

| Structure (SMILES) | IC50 |
| --- | --- |
| COc1cccc2c1C(=O)c1c(O)c3c(c(O)c1C2=O)C[C@@](O)(C(=O)CO)C[C@@H]3O[C@H]1C[C@H](N)[C@H](O)[C@H](C)O1 [DOXORUBICIN] | 3.2 nM |
| C=CCn1c(=O)c(N/N=C/c2c(OC)cccc2OC)nc2ccccc21 | 4.15 nM |
| CCOC(=O)Cn1c(=O)c(N/N=C/c2c(OC)cccc2OC)nc2ccccc21 | 4.6 nM |
| O=C(c1ccccc1)N1C(=S)NNC12Nc1ccccc1NC2=O (stereo unspecified) | Not Active |
| C=CCn1c(=O)c(N/N=C/c2ccc(N(C)C)cc2)nc2ccccc21 | 2.9 nM |
| CC(C)=NNc1nc2ccccc2[nH]c1=O | 17.2 nM |
| N=c1c(O)nnc2c(=O)[nH]c3ccccc3n12 | 20.2 nM |
| COc1cccc(OC)c1/C=N/Nc1nc2ccccc2[nH]c1=O | 8.75 nM |

Tested on: Raji
Assay: Inhibition of TPA-induced EBV early antigen activation infected in human Raji cells assessed as antigen activity at 500 mol ratio/TPA after 48 hrs by immunofluorescence method relative to control
Format: cell-based
Set-up: scale not given: the % may be the effect or the level left
Settings: human gammaherpesvirus 4

| Structure (SMILES) | Activity [%] |
| --- | --- |
| O=C1CCC(=O)N(c2nc3ccccc3[nH]c2=O)N1 | 47.7 |
| C=CCn1c(=O)c(N/N=C/c2c(OC)cccc2OC)nc2ccccc21 | 42 |
| O=C1Nc2ccccc2N2C(O)=CNN=C12 | 46 |
| CCOC(=O)Cn1c(=O)c(N/N=C/c2c(OC)cccc2OC)nc2ccccc21 | 45.7 |
| O=C(c1ccccc1)N1C(=S)NNC12Nc1ccccc1NC2=O (stereo unspecified) | 49.1 |
| C=CCn1c(=O)c(N/N=C/c2ccc(N(C)C)cc2)nc2ccccc21 | 41.6 |
| CC(C)=NNc1nc2ccccc2[nH]c1=O | 45 |
| CN1C(=S)NNC12Nc1ccccc1NC2=O (stereo unspecified) | 48.3 |
| N=c1c(O)nnc2c(=O)[nH]c3ccccc3n12 | 47.1 |
| COc1cccc(OC)c1/C=N/Nc1nc2ccccc2[nH]c1=O | 46.6 |

Tested on: Raji
Assay: Inhibition of TPA-induced EBV early antigen activation infected in human Raji cells assessed as antigen activity at 100 mol ratio/TPA after 48 hrs by immunofluorescence method relative to control
Format: cell-based
Set-up: scale not given: the % may be the effect or the level left
Settings: human gammaherpesvirus 4

| Structure (SMILES) | Activity [%] |
| --- | --- |
| O=C1CCC(=O)N(c2nc3ccccc3[nH]c2=O)N1 | 82.8 |
| C=CCn1c(=O)c(N/N=C/c2c(OC)cccc2OC)nc2ccccc21 | 73.5 |
| O=C1Nc2ccccc2N2C(O)=CNN=C12 | 77.6 |
| CCOC(=O)Cn1c(=O)c(N/N=C/c2c(OC)cccc2OC)nc2ccccc21 | 75.6 |
| O=C(c1ccccc1)N1C(=S)NNC12Nc1ccccc1NC2=O (stereo unspecified) | 85.2 |
| C=CCn1c(=O)c(N/N=C/c2ccc(N(C)C)cc2)nc2ccccc21 | 73.2 |
| CC(C)=NNc1nc2ccccc2[nH]c1=O | 77 |
| CN1C(=S)NNC12Nc1ccccc1NC2=O (stereo unspecified) | 84.6 |
| N=c1c(O)nnc2c(=O)[nH]c3ccccc3n12 | 79 |
| COc1cccc(OC)c1/C=N/Nc1nc2ccccc2[nH]c1=O | 81 |

Tested on: Raji
Assay: Inhibition of TPA-induced EBV early antigen activation infected in human Raji cells after 48 hrs by immunofluorescence method relative to control
Format: cell-based
Settings: human gammaherpesvirus 4

| Structure (SMILES) | inhibition |
| --- | --- |
| O=C1CCC(=O)N(c2nc3ccccc3[nH]c2=O)N1 | Dose-dependent effect |
| C=CCn1c(=O)c(N/N=C/c2c(OC)cccc2OC)nc2ccccc21 | Dose-dependent effect |
| O=C1Nc2ccccc2N2C(O)=CNN=C12 | Dose-dependent effect |
| CCOC(=O)Cn1c(=O)c(N/N=C/c2c(OC)cccc2OC)nc2ccccc21 | Dose-dependent effect |
| O=C(c1ccccc1)N1C(=S)NNC12Nc1ccccc1NC2=O (stereo unspecified) | Dose-dependent effect |
| C=CCn1c(=O)c(N/N=C/c2ccc(N(C)C)cc2)nc2ccccc21 | Dose-dependent effect |
| CC(C)=NNc1nc2ccccc2[nH]c1=O | Dose-dependent effect |
| CN1C(=S)NNC12Nc1ccccc1NC2=O (stereo unspecified) | Dose-dependent effect |
| N=c1c(O)nnc2c(=O)[nH]c3ccccc3n12 | Dose-dependent effect |
| COc1cccc(OC)c1/C=N/Nc1nc2ccccc2[nH]c1=O | Dose-dependent effect |

Tested on: not listed separately
Assay: Inhibition of TRK in human HepG2 cells after 48 hrs by ELISA
Format: cell-based
Settings: not given
How it was run: as §1

| Structure (SMILES) | IC50 |
| --- | --- |
| COc1cccc2c1C(=O)c1c(O)c3c(c(O)c1C2=O)C[C@@](O)(C(=O)CO)C[C@@H]3O[C@H]1C[C@H](N)[C@H](O)[C@H](C)O1 [DOXORUBICIN] | 2.5 nM |
| C=CCn1c(=O)c(N/N=C/c2c(OC)cccc2OC)nc2ccccc21 | 3.5 nM |
| CCOC(=O)Cn1c(=O)c(N/N=C/c2c(OC)cccc2OC)nc2ccccc21 | 4.1 nM |
| O=C(c1ccccc1)N1C(=S)NNC12Nc1ccccc1NC2=O (stereo unspecified) | Not Active |
| C=CCn1c(=O)c(N/N=C/c2ccc(N(C)C)cc2)nc2ccccc21 | 2.65 nM |
| CC(C)=NNc1nc2ccccc2[nH]c1=O | 15 nM |
| N=c1c(O)nnc2c(=O)[nH]c3ccccc3n12 | 18 nM |
| COc1cccc(OC)c1/C=N/Nc1nc2ccccc2[nH]c1=O | 7.5 nM |
